Measured values reported in ChEMBL document CHEMBL1158388, “Preparation of spermine conjugates with acidic retinoids with potent ribonuclease P inhibitory activity” (Eur J Med Chem, 2009).

Assay: Inhibition of Dictyostelium discoideum AX2 RNase P by double reciprocal plot
Procedure, shortened: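 RNase P purified from D. discoideum wild-type cells; 37 °C reactions in buffer D (50 mM Tris/HCl pH 7.6, 10 mM NH4Cl, 5 mM MgCl2, 5 mM DTT) with 2–5 fmol in vitro labeled S. pombe pre-tRNASer transcript and 1.3 µg enzyme-fraction protein, 10% DMSO; stopped with formamide/EDTA dye. Ki from slopes of 1/v vs 1/[pre-tRNA] plots replotted against inhibitor concentration.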

| SMILES | Ki [µM] |
| --- | --- |
| CC1=C(/C=C/C(C)=C/C=C/C(C)=C/C(=O)N(CCCN)CCCCN(CCCN)C(=O)/C=C(C)/C=C/C=C(C)/C=C/C2=C(C)CCCC2(C)C)C(C)(C)CCC1 | 1.1 |
| C/C(=C\c1ccc(C(=O)O)cc1)c1ccc2c(c1)C(C)(C)CCC2(C)C | 45 |
| COc1cc(C)c(/C=C/C(C)=C/C=C/C(C)=C/C(=O)O)c(C)c1C [ACITRETIN] | 8 |
| CC1=C(/C=C/C(C)=C/C=C/C(C)=C/C(=O)NCCCNCCCCNCCCN)C(C)(C)CCC1 | 2.4 |

Other lines, results leading:

| Ki [µM] | SMILES |
| --- | --- |
| 4350 | CCOC(=O)c1ccc(/C=C(\C)c2ccc3c(c2)C(C)(C)CCC3(C)C)cc1 [AROTINOID] |
| 1480 | CC1=C(/C=C/C(C)=C/C=C/C(C)=C/CO)C(C)(C)CCC1 [RETINOL] |
| 15 | CC1=C(/C=C/C(C)=C/C=C/C(C)=C/C(=O)O)C(C)(C)CCC1 [TRETINOIN] |
| 3600 | CCS(=O)(=O)c1ccc(/C=C(\C)c2ccc3c(c2)C(C)(C)CCC3(C)C)cc1 [ETAROTENE] |
| 20 | CC1=C(/C=C/C(C)=C/C=C/C(C)=C\C(=O)O)C(C)(C)CCC1 [ISOTRETINOIN] |
| 2.45 | COc1cc(C)c(/C=C/C(C)=C/C=C/C(C)=C/C(=O)NCCCNCCCCNCCCN)c(C)c1C [N1-Acitretinylspermine] |
